Bioassay records: PubChem, several laboratories
MT1-MMP act inh: blockers of MT1-MMP proenzyme processing, primary screen, HT1080 RFP-PRO-GFP cells, GFP/RFP fluorescence | Matrix metalloproteinase-14 (Homo sapiens), P50281 | GFP/RFP ratio fluorescence, overnight; percent of plate control window, DMSO zero | GFP/RFP ratio change, % at 20 µM | 360,000 compounds, 0.061% hits | AID 651647, 2012;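 active means GFP/RFP ratio change of at least 30% with cell ATP level not reduced by more than half and red fluorescence within 50% of control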
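Assay system: RFP-PRO-GFP reporter HT1080 cells; read-out basis: GFP/RFP fluorescence ratio; benchmarks: DMSO wells and RFP-L50D-GFP cells; doses: 20 µM single dose, 1% DMSO; schedule: overnight cell settling, then overnight compound exposure, 37 °C, 5% CO2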
DAGLB inh: DAGLB lipase inhibitors, primary screen, biochemical, fluorescence, HTS; Diacylglycerol lipase-beta (Homo sapiens), Q8NCG7; AID 504411, 2011; HEK293T DAGLB membrane lysate, EnzChek fluorogenic substrate; inhibition, % at 5.17 µM; 340,000 compounds, 0.059% hits; in the data active means inhibition above about 34%;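 further: 0% = enzyme with vehicle and 100% = wells lacking enzyme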
Target sequence (Q8NCG7 whole entry, looked up): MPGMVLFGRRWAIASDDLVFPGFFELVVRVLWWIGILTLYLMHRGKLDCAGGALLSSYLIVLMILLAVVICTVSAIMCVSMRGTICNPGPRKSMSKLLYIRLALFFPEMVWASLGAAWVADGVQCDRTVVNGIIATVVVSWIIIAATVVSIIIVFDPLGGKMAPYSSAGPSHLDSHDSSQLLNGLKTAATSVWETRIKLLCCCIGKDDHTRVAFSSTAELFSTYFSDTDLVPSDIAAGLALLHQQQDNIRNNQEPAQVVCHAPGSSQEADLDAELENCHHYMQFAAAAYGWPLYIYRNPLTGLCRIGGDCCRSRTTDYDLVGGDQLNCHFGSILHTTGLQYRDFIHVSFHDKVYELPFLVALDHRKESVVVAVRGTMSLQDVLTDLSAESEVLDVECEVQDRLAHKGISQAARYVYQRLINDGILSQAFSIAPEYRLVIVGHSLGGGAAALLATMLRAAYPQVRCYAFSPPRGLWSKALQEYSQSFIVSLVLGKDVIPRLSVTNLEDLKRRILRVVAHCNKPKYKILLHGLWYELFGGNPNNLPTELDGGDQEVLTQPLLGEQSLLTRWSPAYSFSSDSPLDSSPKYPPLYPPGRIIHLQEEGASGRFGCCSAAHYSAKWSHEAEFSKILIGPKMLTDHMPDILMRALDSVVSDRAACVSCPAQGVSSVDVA
SKN-1 inh: suppressors of acrylamide-induced Pgst-4::GFP reporter in worms, primary screen, SKN-1 inhibitor project, whole organism, uHTS, GFP/RFP fluorescence ratio, strain VP596 | C. elegans VP596 Pgst-4::GFP/RFP ratio, 24 h | 360,000 compounds, 0.49% hits | inhibition, % at 21.8 µM;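 active means interference check ratio from 0.5 to 1.5 plus GFP to RFP signal ratio inhibition reaching or exceeding a fixed threshold, cut at about 30% in these data, passing the limit was not always enough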
hiPSC survival: enhancers of single-cell hiPSC survival, primary screen, ATPlite luminescence. 100% = ROCK inhibitor wells, 0% = DMSO. survival enhancement, % at 20 µM. 360,000 compounds, 0.044% hits. AID 602274, 2012; in the data active means survival enhancement above about 18%;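 further: cells exposed to compounds for 16 hours before the ATP read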
Cneo AK release: Cryptococcus neoformans cell lysis inducers, primary screen, AK release luminescence, single concentration; C. neoformans lysis, adenylate kinase release luminescence, 4 h; normalised: neutral wells 0, clomiphene wells 100; 360,000 compounds, 0.2% hits; AID 651654, 2012; lysis activity, % at 15 µM;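 active means mean lysis activity across replicates of at least 80%, whatever share of replicates individually reach that level; inactive means mean lysis activity below 80%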
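Assay system: Cryptococcus neoformans yeast cells / Dosing: single-point compound dose / Timing: 4 h at 37 °C static, read 1 h later / Measured by: luminescence of released adenylate kinase using an AK detection reagent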
rRNA inh HTS: reduced GFP signal of wild-type E. coli, primary screen, bacterial rRNA inhibitor project, GFP/RFP fluorescence, OD600, single point. E. coli WT GFP vs humanized-ribosome RFP mutants, 24 h; stronger effect = lower value; DMSO median 0, no signal -100. GFP signal change (wild-type ribosome), % (no concentration beside the values). 350,000 compounds, 1.6% hits. AID 720706, 2013;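 active means significant combined selectivity score with lowered wild-type GFP, culture density cut under 30%, mutant RFP and density less affected; inactive means any of these conditions unmet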
Active calls of the source: *; . = not tested or not shown. In the library only some 1.8% were active in any assay of this set; here they are far more common.

SMILES	MT1-MMP act inh	DAGLB inh	SKN-1 inh	hiPSC survival	Cneo AK release	rRNA inh HTS
COC(=O)C1=C(N)Oc2cc(C)oc(=O)c2C12C(=O)Nc1ccccc12 (centres undefined)	-3.6	-1.6	-2.7	0.7	.	-23.2*
CN1C(=O)C(=Cc2sc(=O)n(-c3ccccc3)c2N2CCCCC2)C(=O)N(C)C1=O	-65.5	2.8	38.5*	-0.7	-0.4	14.1
CC[N+](C)(CC)CCCCOc1ccc2c(c1)C(=O)c1cc(OCCCC[N+](C)(CC)CC)ccc1-2	3.1	1.4	15.3	-0.6	-2.7	-52.6*
Cc1cccc(N2C(=O)NC(=O)/C(=C\c3ccc4c(c3)CCCN4Cc3ccccc3)C2=O)c1	-5.8	5.6	39.6*	2.7	.	.
CCCNC(=O)N1[C@@H]2c3ccc(-c4cccc(C(=O)N(C)C)c4)c(=O)n3C[C@H]1[C@H](CO)[C@H]2C(=O)O	.	.	.	.	.	4.4
Cc1nc2ccccc2c(=O)n1/N=C/c1cc(Br)cc(Br)c1O	-0.5	4.2	-4.2	5.3	.	-21.8*
O=c1c2ccccc2nc(/C=C/c2ccc(O)cc2)n1-c1ccccc1O	-45.0	2.1	-13.6	0.0	-2.7	-27.4*
COc1ccccc1N1CCN(Cc2ccc(F)cc2)CC1	1.7	-10.3	7.2	0.7	-3.5	.
CN1C(=O)C(=Cc2cc([N+](=O)[O-])ccc2N2CCCCC2)C(=O)N(C)C1=O	1.8	0.8	-10.6	0.4	.	4.6
O=[N+]([O-])c1ccc(N2CC2)c([N+](=O)[O-])c1	1.3	2.1	-3.7	-0.4	-0.1	-15.8*
CCCCCCOc1ccc(CN2CCN(C)CC2)cc1	-2.1	2.0	20.5	0.1	.	-25.2*
CCCN1[C@@H]2Cn3c(cccc3=O)[C@H]1[C@@H](C(=O)N(C)C)[C@@H]2CO	.	.	.	.	-0.7	1.4
CCOC(=O)c1c(C)n(C(C)C)c2ccc(OC)cc12	1.8	-4.0	1.1	0.3	0.7	-28.5*
CS(=O)(=O)N1C[C@@H]2C(c3ccccc3)[C@H](C1)N2CC1CC1 (some centres undefined)	.	.	.	.	.	0.2
COc1cc(O)c2c(c1)/C=C/C[C@H](O)[C@H](O)C(=O)CCC[C@H](C)OC2=O	-27.6	.	-0.7	2.6	-1.1	-25.0*
CC(C)(C)c1cc(C=C(C#N)C#N)cc(C(C)(C)C)c1O	4.9	4.7	41.8*	-2.1	-3.6	.
C=CCn1c(C)c(C=C2C(=O)NC(=O)NC2=O)c2ccccc21	2.1	-3.0	39.6*	0.2	-2.0	2.6
CC(C)NC(=O)N1C[C@@H]2C(c3ccc(Br)cc3)[C@H](C1)N2C (some centres undefined)	.	.	.	.	.	0.2
CCN(CC)c1ccc(/C=C2\C(=O)NC(=O)N(Cc3ccco3)C2=O)cc1	-34.9	3.7	48.1*	-2.0	.	.
Cn1c(NN=O)nc2ccccc21	1.8	5.9	11.4	-3.4	.	-23.0*
COc1ccc(CN2CCN(c3ccccc3F)CC2)cc1O	-2.3	-8.8	46.4*	-3.3	0.6	.
CC(=O)O[C@H]1CCC2C3CCC4=CC(=O)CCC4=C3C=C[C@@]21C (some centres undefined)	0.0	-1.1	12.5	0.2	4.3	-17.9*
CCCNC(=O)[C@@H]1[C@@H](CO)[C@@H]2Cn3c(cccc3=O)[C@@H]2N1CC	.	.	.	.	.	0.4
O=C(O)[C@H]1[C@H](CO)[C@H]2Cn3c(ccc(-c4ccncc4)c3=O)[C@@H]1N2C(=O)C1CC1	.	.	.	.	.	4.5
O=C1NC2C(=CC(O)C(O)C2O)c2cc3c(cc21)OCO3 (centres undefined)	-41.8	0.5	39.9*	-2.5	.	4.3
SMILES	MT1-MMP act inh	DAGLB inh	SKN-1 inh	hiPSC survival	Cneo AK release	rRNA inh HTS
CN1[C@@H]2CN(S(C)(=O)=O)C[C@H]1C2c1ccc(Br)cc1 (some centres undefined)	.	.	.	.	.	2.3
Nc1c2c(nc3sc4c(c13)CCCCC4)CCCC2	2.7	-0.7	12.4	3.1	-4.0	-23.4*
O=C1NC2C(O)C(O)C(O)C(O)C2c2cc3c(c(O)c21)OCO3 (centres undefined)	-41.0	-3.1	32.0	-4.2	.	6.2
Oc1ccc2c3c1OC1c4oc5ccccc5c4C[C@@]4(O)[C@@H](C2)N(CC2CC2)CC[C@]314 (some centres undefined)	-0.8	-1.4	6.7	0.5	-2.8	-20.2*
CC(=O)N1C[C@@H]2N[C@H](C1)C2c1ccc(Br)cc1 (some centres undefined)	.	.	.	.	.	1.0
Cc1ccc(OC(=O)N(C)C[C@@H]2OCc3ccccc3-c3c(n(C)c4ccccc34)C(=O)N([C@H](C)CO)C[C@@H]2C)cc1	.	.	.	.	.	1.6
C=CCN1C(=O)C2(C(C(=O)OCC)=C(N)Oc3ccccc32)C2=C1CCCC2=O (centres undefined)	4.5	-1.2	36.9*	-1.6	2.6	.
Nc1c(C(=O)NCCc2ccccc2)c2nc3ccccc3nc2n1CCN1CCOCC1	-3.7	4.3	5.5	-1.3	3.6	.
Oc1ccccc1CN(CCc1ccccc1)Cc1ccccc1	-4.4	-18.5	4.0	0.6	1.7	-26.0*
CC=Cc1ccc2n(c1=O)C[C@@H]1[C@@H](CO)[C@H](C(=O)OC)[C@H]2N1CC1CCCC1 (mixture of isomers)	.	.	.	.	.	-1.5
O=C1NC2C(=CC(O)C(O)C2O)c2cc3c(c(O)c21)OCO3 (centres undefined)	-37.9	2.2	55.4*	-3.4	.	3.5
CN1CCN(Cc2nc3ccccc3n2C)CC1	-1.6	-0.7	-14.6	0.8	5.8	.
Cc1cc2c(C(C)C)c(O)c(O)c(C=O)c2c(O)c1-c1c(C)cc2c(C(C)C)c(O)c(O)c(C=O)c2c1O	17.8	.	10.3	4.7	-0.4	-7.7*
COC(=O)[C@@H]1[C@@H](CO)[C@@H]2Cn3c(ccc(-c4ccccc4)c3=O)[C@H]1N2C(=O)c1ccccc1F	.	.	.	.	.	0.0
CN1CCN(c2ccc(C(N)=O)cc2[N+](=O)[O-])CC1	-0.1	-0.5	12.4	2.6	.	.
CCCCN1C(=O)/C(=C/c2ccc(N(C)C)cc2)C(=O)N(Cc2ccco2)C1=O	-62.5	13.0	39.9*	-2.2	.	.
CN1Cc2cnnn2-c2ccccc2C1C#N (centres undefined)	1.1	-2.9	11.1	39.8*	0.7	10.4
C[C@H]1CCCC(=O)CCCCCc2cc(O)cc(O)c2C(=O)O1	-0.6	-5.6	9.5	-0.3	2.4	.
